Assay type in all cases: cell-based
The target in assay [1] is T1, Muscarinic acetylcholine receptor M5 (Homo sapiens, UniProt P08912).
T1 sequence (P08912 whole entry): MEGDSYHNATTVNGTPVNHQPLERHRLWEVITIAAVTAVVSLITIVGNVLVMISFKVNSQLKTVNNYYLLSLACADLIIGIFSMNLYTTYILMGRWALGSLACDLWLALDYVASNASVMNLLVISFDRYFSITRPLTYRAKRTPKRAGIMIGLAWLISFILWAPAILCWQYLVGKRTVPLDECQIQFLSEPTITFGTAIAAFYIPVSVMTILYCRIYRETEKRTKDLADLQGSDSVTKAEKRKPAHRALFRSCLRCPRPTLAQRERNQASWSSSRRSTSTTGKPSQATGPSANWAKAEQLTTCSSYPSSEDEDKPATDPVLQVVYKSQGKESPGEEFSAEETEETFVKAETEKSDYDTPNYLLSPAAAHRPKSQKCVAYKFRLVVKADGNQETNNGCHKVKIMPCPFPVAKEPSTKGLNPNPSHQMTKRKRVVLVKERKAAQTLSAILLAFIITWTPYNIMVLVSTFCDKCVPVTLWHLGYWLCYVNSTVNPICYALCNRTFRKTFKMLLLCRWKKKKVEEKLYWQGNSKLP
As to the kind of experiment: Binding affinity towards cloned human muscarinic acetylcholine receptor M5 stably expressed in CHO-K1 cells using [3H]N-methylscopolamine.

The target in assay [2] is T2, Muscarinic acetylcholine receptor M4 (Homo sapiens, UniProt P08173).
T2 sequence (P08173 whole entry): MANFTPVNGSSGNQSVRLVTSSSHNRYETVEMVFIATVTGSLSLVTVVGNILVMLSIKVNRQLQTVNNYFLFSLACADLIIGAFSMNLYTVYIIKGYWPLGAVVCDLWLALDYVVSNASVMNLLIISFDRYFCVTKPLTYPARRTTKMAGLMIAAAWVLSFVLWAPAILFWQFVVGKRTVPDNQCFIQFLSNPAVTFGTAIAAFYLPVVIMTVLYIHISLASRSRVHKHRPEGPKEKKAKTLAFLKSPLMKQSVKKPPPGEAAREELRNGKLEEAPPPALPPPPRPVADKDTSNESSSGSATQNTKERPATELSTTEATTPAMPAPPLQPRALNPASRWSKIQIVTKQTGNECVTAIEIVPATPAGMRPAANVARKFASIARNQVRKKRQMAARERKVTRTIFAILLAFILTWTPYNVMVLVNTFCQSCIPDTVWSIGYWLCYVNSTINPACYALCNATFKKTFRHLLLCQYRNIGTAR
As to the kind of experiment: Binding affinity towards cloned human muscarinic acetylcholine receptor M4 stably expressed in CHO-K1 cells using [3H]N-methylscopolamine.

Assay [3] has as its target T3, Muscarinic acetylcholine receptor M1 (Homo sapiens, UniProt P11229).
T3 sequence (P11229 whole entry): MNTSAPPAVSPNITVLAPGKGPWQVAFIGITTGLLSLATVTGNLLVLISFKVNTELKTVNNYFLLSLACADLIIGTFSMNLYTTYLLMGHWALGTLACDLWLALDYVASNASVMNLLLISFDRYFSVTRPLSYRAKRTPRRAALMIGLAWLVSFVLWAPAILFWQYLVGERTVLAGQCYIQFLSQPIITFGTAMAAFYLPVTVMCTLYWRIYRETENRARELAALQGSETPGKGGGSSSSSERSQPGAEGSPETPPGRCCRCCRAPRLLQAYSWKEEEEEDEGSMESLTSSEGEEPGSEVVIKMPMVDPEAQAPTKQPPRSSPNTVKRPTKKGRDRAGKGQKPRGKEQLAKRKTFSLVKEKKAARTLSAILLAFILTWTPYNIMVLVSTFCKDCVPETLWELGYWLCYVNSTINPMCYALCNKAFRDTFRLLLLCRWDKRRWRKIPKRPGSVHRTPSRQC
As to the kind of experiment: Binding affinity towards cloned human muscarinic acetylcholine receptor M1 stably expressed in CHO-K1 cells using [3H]N-methylscopolamine.

Assay [4] has as its target Muscarinic acetylcholine receptor M3 (Homo sapiens, UniProt P20309). As to the kind of experiment: Binding affinity towards cloned human muscarinic acetylcholine receptor M3 stably expressed in CHO-K1 cells using [3H]N-methylscopolamine.
Assay [5] deals with T4, Muscarinic acetylcholine receptor M2 (Homo sapiens, UniProt P08172).
T4 sequence (P08172 whole entry): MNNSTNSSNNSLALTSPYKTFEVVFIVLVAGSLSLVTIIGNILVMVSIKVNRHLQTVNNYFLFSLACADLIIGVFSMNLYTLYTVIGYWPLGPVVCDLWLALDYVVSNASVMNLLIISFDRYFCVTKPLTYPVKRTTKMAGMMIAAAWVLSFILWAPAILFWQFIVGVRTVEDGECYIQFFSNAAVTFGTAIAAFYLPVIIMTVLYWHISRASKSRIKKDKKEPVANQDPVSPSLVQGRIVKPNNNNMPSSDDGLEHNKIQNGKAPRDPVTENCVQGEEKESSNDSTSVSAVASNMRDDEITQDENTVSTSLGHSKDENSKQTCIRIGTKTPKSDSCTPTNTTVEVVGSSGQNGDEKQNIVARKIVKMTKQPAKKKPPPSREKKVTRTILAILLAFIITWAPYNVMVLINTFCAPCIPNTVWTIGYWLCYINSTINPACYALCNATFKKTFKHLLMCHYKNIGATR
The assay is described as follows: Binding affinity towards cloned human muscarinic acetylcholine receptor M2 stably expressed in CHO-K1 cells using [3H]N-methylscopolamine.

Another assay concerns the target Histamine H1 receptor (Homo sapiens, UniProt P35367). As to the kind of experiment: Compound was evaluated for binding affinity towards cloned human histamine H1 receptors stably expressed in CHO-K1 cells using [3H]mepyramine. A digest of the protocol:
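CHO-K1 membranes with stable human H1 receptor, 18 µg/mL final protein. […] Nonspecific binding with 0.1 mM terfenadine. Filtered and counted. Ki by Cheng-Prusoff. pKi mean ± SD, ≥3 experiments in duplicate.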

Chain of Histamine H1 receptor (P35367 whole entry): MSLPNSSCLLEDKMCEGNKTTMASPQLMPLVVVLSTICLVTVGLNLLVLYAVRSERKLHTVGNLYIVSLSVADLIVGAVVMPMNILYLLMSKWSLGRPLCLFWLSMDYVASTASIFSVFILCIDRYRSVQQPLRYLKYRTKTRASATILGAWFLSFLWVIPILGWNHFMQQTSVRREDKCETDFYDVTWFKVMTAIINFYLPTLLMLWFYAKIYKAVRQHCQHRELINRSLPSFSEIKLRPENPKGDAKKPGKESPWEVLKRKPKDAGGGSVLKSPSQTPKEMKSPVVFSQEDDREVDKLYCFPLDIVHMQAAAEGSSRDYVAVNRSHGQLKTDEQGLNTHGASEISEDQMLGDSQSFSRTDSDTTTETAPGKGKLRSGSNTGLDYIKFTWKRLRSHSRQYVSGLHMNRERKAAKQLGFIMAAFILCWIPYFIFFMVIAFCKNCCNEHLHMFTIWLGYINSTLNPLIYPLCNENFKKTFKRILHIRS
Chain of Muscarinic acetylcholine receptor M3 (P20309 whole entry): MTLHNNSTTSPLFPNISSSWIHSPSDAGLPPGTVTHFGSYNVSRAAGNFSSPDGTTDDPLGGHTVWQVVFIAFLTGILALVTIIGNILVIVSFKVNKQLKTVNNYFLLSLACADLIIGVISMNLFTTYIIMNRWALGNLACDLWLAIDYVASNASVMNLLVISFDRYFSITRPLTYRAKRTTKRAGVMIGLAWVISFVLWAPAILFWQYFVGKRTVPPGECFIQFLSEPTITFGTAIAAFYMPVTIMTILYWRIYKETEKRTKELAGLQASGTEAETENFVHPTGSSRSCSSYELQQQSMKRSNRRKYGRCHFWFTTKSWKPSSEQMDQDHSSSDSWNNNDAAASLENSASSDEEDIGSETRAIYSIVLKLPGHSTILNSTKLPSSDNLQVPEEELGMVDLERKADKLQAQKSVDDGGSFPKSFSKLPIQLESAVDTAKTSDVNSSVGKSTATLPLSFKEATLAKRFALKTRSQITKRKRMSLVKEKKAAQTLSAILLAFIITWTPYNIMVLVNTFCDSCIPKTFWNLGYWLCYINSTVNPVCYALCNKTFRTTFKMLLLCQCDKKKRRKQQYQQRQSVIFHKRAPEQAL

As to `C[C@@H](C1=C(CCN(C)C)Cc2ccccc21)c1ccccn1`, the Ki (in general, a measure of affinity in units of concentration, obtained from inhibition or displacement) is 759 nM in assay [1]; 295 nM in assay [2]; 191 nM in assay [3]; 138 nM in assay [4]; 30.2 nM in assay [5]; 69.2 nM on Histamine H1 receptor.

Consider `CC(C1=C(CCN(C)C)Cc2cc(Cl)ccc21)c1ccccn1` (stereo not drawn), for which the Ki in assay [1] was 724 nM; in assay [2] it was 331 nM; in assay [3], 151 nM; in assay [4], 95.5 nM; in assay [5], 33.1 nM; on Histamine H1 receptor, 0.813 nM.

`CC(C1=C(CCN(C)CCF)Cc2ccccc21)c1ccccn1` (stereo not drawn): the Ki in assay [1] was 2000 nM; in assay [2], 437 nM; in assay [3], 603 nM; in assay [4], 708 nM; in assay [5], 32.4 nM; at Histamine H1 receptor, 7.24 nM.

In the case of `CC(C1=C(CN(C)C)Cc2ccccc21)c1ccccn1` (stereo not drawn), the Ki in assay [1] was 87.1 nM; in assay [2], 97.7 nM; in assay [3], 34.7 nM; in assay [4] it was 31.6 nM; in assay [5], 12.3 nM; on Histamine H1 receptor, 28.8 nM.

`CC(C1=C(CCN(C(C)C)C(C)C)Cc2ccccc21)c1ccccn1` (stereo in doubt; 19): the Ki was 2190 nM in assay [1]; 741 nM in assay [2]; 741 nM in assay [3]; 2240 nM in assay [4]; 25.1 nM in assay [5].

Turning to `CC(C1=C(CCN(C(C)C)C(C)C)Cc2ccccc21)c1ccccn1` (stereo in doubt; (+)-19), the Ki in assay [1] was 5130 nM; in assay [2] it was 5500 nM; in assay [3], 5890 nM; in assay [4] it was 20900 nM; in assay [5] it was 575 nM; on Histamine H1 receptor, 219 nM.

`CC(C1=C(CCN(C(C)C)C(C)C)Cc2ccccc21)c1ccccn1` (stereo in doubt; (-)-19): the Ki in assay [1] was 11700 nM; in assay [2], 1780 nM; in assay [3] it was 1550 nM; in assay [4], 4070 nM; in assay [5] it was 42.7 nM; at Histamine H1 receptor it was 2450 nM.

For the molecule `C[C@H](C1=C(CCN(C)C)Cc2ccccc21)c1ccccn1` [(S)-(+)-DIMETHINDENE], the Ki in assay [1] was 2690 nM; in assay [2] it was 3890 nM; in assay [3], 1860 nM; in assay [4], 3390 nM; in assay [5] it was 1230 nM; on Histamine H1 receptor, 0.437 nM.

In the case of `CC(C1=C(CCN(C)C)Cc2ccccc21)c1ccccn1` (stereo not drawn) [DIMETHINDENE], the Ki at Histamine H1 receptor is 0.692 nM.
